The subject of data set [1] is J774.A1. Put plainly: Cytotoxicity against mouse […] cell assessed as survival rate. In kind it is functional. Also noted: concentration or dose not given beside the values. The essentials: (§1)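 Cultured murine macrophages were exposed to peptide at a final concentration of 30 μM or 10 μM, depending on the peptide. Viability was read by MTT conversion to formazan. Results are percent survival versus buffer-treated controls, as mean and standard error of the mean of at least three independent experiments.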

The test system of data set [2] is RAW264.7. The data set can be described thus: Cytotoxicity against mouse RAW264.7 cell assessed as survival rate. The format is functional. Details: concentration or dose not given beside the values. The essentials: as §1
A further data set relates to Pseudomonas aeruginosa. The data set can be described thus: Antimicrobial activity against Pseudomonas aeruginosa PAO1. The format is functional. An outline of the steps: (§2)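 MICs were determined by standard methods on the gram-negative strains and on S. aureus strains 6538p (methicillin-sensitive) and BBA-41 (methicillin-resistant). Peptides had acetylated N termini and amidated C termini, and were purified by RP-HPLC. Reported as the range of values seen in at least three independent experiments.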

The nature of data set [3]: Selectivity index, Ratio of MIC for Staphylococcus aureus 6538p to fraction of human erythrocyte hemolysis at 64 uM. The format is functional.
Data set [4] has as its system Staphylococcus epidermidis. Put plainly: Antimicrobial activity against Staphylococcus epidermidis. In kind it is functional.
The test system of a further data set is Escherichia coli. The data set can be described thus: Antimicrobial activity against Escherichia coli BL21. The format is functional. The essentials: as §2
The test system of data set [5] is Staphylococcus aureus. Put plainly: Antimicrobial activity against Staphylococcus aureus BBA-41. In kind it is functional. The essentials: as §2
Data set [6] in a line: Selectivity index, Ratio of MIC for Staphylococcus epidermidis to fraction of human erythrocyte hemolysis at 64 uM. The format is functional.
Data set [7] can be described thus: Selectivity index, Ratio of MIC for Pseudomonas aeruginosa PAO1 to fraction of human erythrocyte hemolysis at 64 uM. The format is functional.
For the next data set, the species on record is Homo sapiens. The data set can be described thus: Hemolysis of human erythrocyte at 64 uM. The format is ADME. The essentials:
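Peptide (64 μM) was incubated with a 1% suspension of fresh human erythrocytes at 37°C for 1 h. Released hemoglobin was measured and expressed relative to cells lysed with 1% Triton X-100. Values are means of multiple independent experiments.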

Data set [8] is described as follows: Selectivity index, Ratio of MIC for Escherichia coli BL21 to fraction of human erythrocyte hemolysis at 64 uM. The format is functional.
The subject of data set [9] is Staphylococcus aureus. Put plainly: Antimicrobial activity against Staphylococcus aureus 6538p. In kind it is functional. The essentials: as §2
Data set [10] concerns J774.A1. The data set can be described thus: Cytotoxicity against mouse […] cell assessed as survival rate at 10 uM. The format is functional. An outline of the steps: as §1
The subject of data set [11] is RAW264.7. The data set can be described thus: Cytotoxicity against mouse RAW264.7 cell assessed as survival rate at 10 uM. The format is functional. The essentials:
as §1

Values after ≈ are worked out from the molar mass of the structure shown. Peptide text beside a SMILES is read from it.

In the case of `CC[C@H](C)[C@H](NC(=O)[C@H](CCCCN)NC(=O)[C@H](CCCCN)NC(=O)[C@H](Cc1ccccc1)NC(=O)[C@H](CCCCN)NC(=O)[C@H](CCCCN)NC(=O)[C@H](Cc1c[nH]c2ccccc12)NC(=O)[C@H](CCCCN)NC(C)=O)C(=O)NCC(=O)N[C@@H](C)C(=O)N[C@H](C(=O)N[C@@H](CC(C)C)C(=O)N[C@@H](CCCCN)C(=O)N[C@@H](CCCCN)C(=O)N[C@@H](CC(C)C)C(N)=O)C(C)C` (Ac-KWKKFKKIGAVLKKL-NH2), the Activity in the data set with J774.A1 [1] amounted to 94%; with RAW264.7 [2], 104%. Besides, the MIC – broadly, the smallest concentration in the dilution series that meets the test's criterion for growth inhibition – against Pseudomonas aeruginosa is 1 µM (≈ 1.86 µg/mL); in [4], 0.5 µM (≈ 0.928 µg/mL); against Escherichia coli, 1 µM (≈ 1.86 µg/mL); with Staphylococcus aureus [5] it was above 16 µM; with Staphylococcus aureus [9] it was above 16 µM. Besides, the “Selectivity Index” value is reported as below 0.5 in data set [3], 68 in [6], 8.3 in data set [7] and 16.7 in [8]. In addition, the Hemolysis in the data set filed under Homo sapiens stood at 3%.
Take `CC[C@H](C)[C@H](NC(=O)[C@H](CCCCN)NC(=O)[C@H](CCCCN)NC(=O)[C@H](Cc1ccccc1)NC(=O)[C@H](CCCCN)NC(=O)[C@H](CCCCN)NC(=O)[C@H](Cc1c[nH]c2ccccc12)NC(=O)[C@H](CCCCN)NC(C)=O)C(=O)NCC(=O)N[C@@H](C)C(=O)N[C@H](C(=O)N[C@@H](CC(C)C)C(=O)N[C@@H](CCCCN)C(=O)N[C@H](C(=O)N[C@@H](CC(C)C)C(N)=O)C(C)C)C(C)C` (Ac-KWKKFKKIGAVLKVL-NH2): the Activity in the data set on J774.A1 [1] amounted to 81%; in the data set on RAW264.7 [2], 73%. The MIC against Pseudomonas aeruginosa is 0.5 µM (≈ 0.914 µg/mL); in [4] it was 0.5 µM (≈ 0.914 µg/mL); in the data set on Escherichia coli, 0.25 µM (≈ 0.457 µg/mL); against Staphylococcus aureus [5], above 16 µM; in the data set with Staphylococcus aureus [9] it was 16 µM (≈ 29.2 µg/mL). The “Selectivity Index” value in [3] was 0.3; in [6], 9.5; in data set [7], 4.8; in data set [8] it was 9.5. Moreover, the Hemolysis in the data set filed under Homo sapiens was found to be 21%.
Consider `CC[C@H](C)[C@H](NC(=O)[C@H](CCCCN)NC(=O)[C@H](CCCCN)NC(=O)[C@H](Cc1ccccc1)NC(=O)[C@H](CCCCN)NC(=O)[C@H](CCCCN)NC(=O)[C@H](Cc1c[nH]c2ccccc12)NC(=O)[C@H](CCCCN)NC(C)=O)C(=O)NCC(=O)N[C@@H](CCCCN)C(=O)N[C@H](C(=O)N[C@@H](CC(C)C)C(=O)N[C@@H](CCCCN)C(=O)N[C@H](C(=O)N[C@@H](CC(C)C)C(N)=O)C(C)C)C(C)C` (Ac-KWKKFKKIGKVLKVL-NH2), for which the values for the Activity with J774.A1 [1] and with RAW264.7 [2] were 88% and 86%, respectively. The MIC with Pseudomonas aeruginosa is 0.5 µM (≈ 0.942 µg/mL); in data set [4] it was 0.25 µM (≈ 0.471 µg/mL); in the data set on Escherichia coli, 0.5 µM (≈ 0.942 µg/mL); in the data set with Staphylococcus aureus [5], above 16 µM; with Staphylococcus aureus [9], 16 µM (≈ 30.2 µg/mL). The “Selectivity Index” value in data set [3] is recorded as 0.7; in data set [6], 44; in [7], 11; in [8], 22. The same compound displayed a Hemolysis in the data set listed under Homo sapiens of 9%.
Turning to `CC[C@H](C)[C@H](NC(=O)[C@H](CCCCN)NC(=O)[C@H](CCCCN)NC(=O)[C@H](Cc1ccccc1)NC(=O)[C@H](CC(C)C)NC(=O)[C@H](CCCCN)NC(=O)[C@H](Cc1c[nH]c2ccccc12)NC(=O)[C@H](CCCCN)NC(C)=O)C(=O)NCC(=O)N[C@@H](C)C(=O)N[C@H](C(=O)N[C@@H](CC(C)C)C(=O)N[C@@H](CCCCN)C(=O)N[C@@H](CCCCN)C(=O)N[C@@H](CC(C)C)C(N)=O)C(C)C` (Ac-KWKLFKKIGAVLKKL-NH2), the Activity in the data set with J774.A1 [1] stood at 74%; in the data set on RAW264.7 [2], 88%. Besides, the MIC came out at 2 µM (≈ 3.68 µg/mL) in the data set on Pseudomonas aeruginosa; 0.25 µM (≈ 0.46 µg/mL) in data set [4]; 1 µM (≈ 1.84 µg/mL) in the data set on Escherichia coli; 8 µM (≈ 14.7 µg/mL) against Staphylococcus aureus [5]; 4 µM (≈ 7.37 µg/mL) against Staphylococcus aureus [9]. Besides, the “Selectivity Index” value in data set [3] is on record as 3; in data set [6] it was 48; in [7] it was 6.25; in [8], 6.25. The compound further yielded a Hemolysis in the data set listed under Homo sapiens of 4%.
As to `CC[C@H](C)[C@H](NC(=O)[C@H](CCCCN)NC(=O)[C@H](CCCCN)NC(=O)[C@H](Cc1ccccc1)NC(=O)[C@H](CC(C)C)NC(=O)[C@H](CCCCN)NC(=O)[C@H](Cc1c[nH]c2ccccc12)NC(=O)[C@H](CCCCN)NC(C)=O)C(=O)NCC(=O)N[C@@H](C)C(=O)N[C@H](C(=O)N[C@@H](CC(C)C)C(=O)N[C@@H](CCCCN)C(=O)N[C@H](C(=O)N[C@@H](CC(C)C)C(N)=O)C(C)C)C(C)C` (Ac-KWKLFKKIGAVLKVL-NH2), the MIC was 2 µM (≈ 3.62 µg/mL) with Pseudomonas aeruginosa; 0.5 µM (≈ 0.906 µg/mL) in data set [4]; 0.5 µM (≈ 0.906 µg/mL) against Escherichia coli; 1 µM (≈ 1.81 µg/mL) against Staphylococcus aureus [5]; 0.5 µM (≈ 0.906 µg/mL) in the data set with Staphylococcus aureus [9]. Also, the figures for the Activity in the data set on J774.A1 [10] and in the data set on RAW264.7 [11] were 16% and 21%, respectively. Moreover, the “Selectivity Index” value in [3] was 1.1; in [6] it was 2.2; in data set [7], 0.56; in data set [8] it was 2.2. Besides, the Hemolysis in the data set listed under Homo sapiens worked out at 45%.
In the case of `CC[C@H](C)[C@H](NC(=O)[C@H](CCCCN)NC(=O)[C@H](CCCCN)NC(=O)[C@H](Cc1ccccc1)NC(=O)[C@H](CC(C)C)NC(=O)[C@H](CCCCN)NC(=O)[C@H](Cc1c[nH]c2ccccc12)NC(=O)[C@H](CCCCN)NC(C)=O)C(=O)NCC(=O)N[C@@H](CCCCN)C(=O)N[C@H](C(=O)N[C@@H](CC(C)C)C(=O)N[C@@H](CCCCN)C(=O)N[C@@H](CCCCN)C(=O)N[C@@H](CC(C)C)C(N)=O)C(C)C` (Ac-KWKLFKKIGKVLKKL-NH2), the Activity stood at 45% with J774.A1 [1] and 57% with RAW264.7 [2]. The MIC in the data set with Pseudomonas aeruginosa stood at 1 µM (≈ 1.9 µg/mL); in [4] it was 0.25 µM (≈ 0.475 µg/mL); in the data set with Escherichia coli, 1 µM (≈ 1.9 µg/mL); in the data set with Staphylococcus aureus [5] it was 16 µM (≈ 30.4 µg/mL); against Staphylococcus aureus [9], 4 µM (≈ 7.59 µg/mL). Also, the “Selectivity Index” value in data set [3] was 1.5; in [6], 50; in data set [7], 6.25; in data set [8] it was 12.5. Further, in the data set listed under Homo sapiens, the Hemolysis was 8%.
On to `CC[C@H](C)[C@H](NC(=O)[C@H](CCCCN)NC(=O)[C@H](CCCCN)NC(=O)[C@H](Cc1ccccc1)NC(=O)[C@H](CC(C)C)NC(=O)[C@H](CCCCN)NC(=O)[C@H](Cc1c[nH]c2ccccc12)NC(=O)[C@H](CCCCN)NC(C)=O)C(=O)NCC(=O)N[C@@H](CCCCN)C(=O)N[C@H](C(=O)N[C@@H](CC(C)C)C(=O)N[C@@H](CCCCN)C(=O)N[C@H](C(=O)N[C@@H](CC(C)C)C(N)=O)C(C)C)C(C)C` (Ac-KWKLFKKIGKVLKVL-NH2), for which the values for the Activity with J774.A1 [1] and with RAW264.7 [2] were 43% and 56%, respectively. Further, the MIC in the data set with Pseudomonas aeruginosa stood at 1 µM (≈ 1.87 µg/mL); in data set [4] it was 0.5 µM (≈ 0.935 µg/mL); in the data set with Escherichia coli it was 0.5 µM (≈ 0.935 µg/mL); in the data set with Staphylococcus aureus [5], 4 µM (≈ 7.48 µg/mL); in the data set on Staphylococcus aureus [9], 1 µM (≈ 1.87 µg/mL). Also, the “Selectivity Index” value is on record as 0.8 in [3], 3 in data set [6], 0.4 in data set [7] and 1.5 in data set [8]. The compound also gave a Hemolysis in the data set listed under Homo sapiens of 67%.

The values above are taken from ChEMBL document CHEMBL1275574, “Lysine-enriched cecropin-mellitin antimicrobial peptides with enhanced selectivity” (Antimicrob Agents Chemother, 2008).
